Assay results gathered from unrelated publications.
Target: Mitogen-activated protein kinase 13 (MAPK13, Homo sapiens, UniProt O15264)
Sequence (O15264 1-365, as in one of the studies): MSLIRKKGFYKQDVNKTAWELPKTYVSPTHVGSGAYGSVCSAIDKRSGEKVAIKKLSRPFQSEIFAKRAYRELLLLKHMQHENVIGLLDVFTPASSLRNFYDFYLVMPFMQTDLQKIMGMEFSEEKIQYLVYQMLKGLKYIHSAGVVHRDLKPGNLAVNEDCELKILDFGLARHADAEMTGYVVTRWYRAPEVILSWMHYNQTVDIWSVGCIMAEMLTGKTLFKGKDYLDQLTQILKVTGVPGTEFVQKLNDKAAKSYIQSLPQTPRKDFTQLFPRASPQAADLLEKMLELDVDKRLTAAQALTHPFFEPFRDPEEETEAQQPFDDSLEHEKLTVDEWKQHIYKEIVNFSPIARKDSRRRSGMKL

COc1ccc2c(c1)O[C@H](c1ccc(OC)c(OC)c1)C[C@@H]2NC(=O)C1(c2ccc3c(c2)OC(F)(F)O3)CC1  remaining binding (cell-free assay; competition with immobilised ligand; 1 µM): 100%
FC(F)(F)Oc1cccc(-c2cnc3ccc(-c4ccncc4)nn23)c1  remaining binding (cell-free assay; competition with immobilised ligand; 5 µM): 97%
NS(=O)(=O)c1cc(NC(=O)C2(c3ccccc3Cl)CC2)ccc1Oc1cccc(Cl)c1  remaining binding (cell-free assay; competition with immobilised ligand; 1 µM): 88%
CN(C)c1nccc(-c2cnn3ncccc23)n1  remaining binding (binding; 1 µM): 100%
CNC(=O)[C@@H]1CC[C@@H](n2c(-c3ccc4cnccc4c3)nc3ccc(C(=O)NCc4cccc(C(N)=O)c4)cc32)C1  remaining binding (binding; competition with immobilised ligand; 1 µM): 100%
CN(CCCC(F)(F)F)c1nccc(-c2cnn3ncccc23)n1  remaining binding (binding; 1 µM): 100%
CCN1CCN(Cc2ccc(C(=O)Nc3ccc(C)c(Oc4ccc5c(c4)CC(=O)N5)c3)cc2C(F)(F)F)CC1  remaining binding (binding; competition with immobilised ligand; 1 µM): 100%
CS(=O)(=O)N1CCCC(NC(=O)[C@H](CCC2CCCCC2)NC(=O)c2ccc(CNC(=O)c3cnc4ccccn34)cc2)C1 (stereo partly shown)  remaining binding (cell-free assay; competition with immobilised ligand; 0.1 µM): 100%
CN(C)c1ncc(F)c(-c2cnn3ncccc23)n1  remaining binding (binding; 1 µM): 96%
C[C@@H](c1ccc(-n2cnc3c(N)ncnc32)cc1)N1CCc2nn(C)c(Cc3ccccc3)c2C1=O  remaining binding (binding; competition with immobilised ligand; 0.1 µM): 83%
O=C(c1ccc(Nc2nccc(-c3cc4ccccc4s3)n2)cc1)N1CCC(N2CCCC2)CC1  remaining binding (binding; competition with immobilised ligand; 1 µM): 100%
CN(c1nccc(-c2cnn3ncccc23)n1)C1CC1  remaining binding (binding; 1 µM): 100%
COc1cnc(Nc2cccc(S(N)(=O)=O)c2)nc1N1CCN(c2ccccc2)C(=O)C1  remaining binding (binding; competition with immobilised ligand; 1 µM): 95%
NS(=O)(=O)c1cc(NC(=O)Cc2ccccc2)ccc1Oc1cccc(Cl)c1  remaining binding (cell-free assay; competition with immobilised ligand; 1 µM): 100%
O=C(NCC1CCOCC1)c1n[nH]cc1NC(=O)c1c(F)cccc1F  remaining binding (binding; competition with immobilised ligand; 1 µM): 100%
N[C@H]1CCN(c2nccc(-c3cnn4ncccc34)n2)C1  remaining binding (binding; 1 µM): 84%
O=C(c1ccc(Nc2ncc(Cl)c(-c3cc4ccccc4s3)n2)cc1)N1CCC(N2CCCC2)CC1  remaining binding (binding; competition with immobilised ligand; 1 µM): 100%
C[C@H]1CCN(c2nccc(-c3cnn4ncccc34)n2)C1  remaining binding (binding; 1 µM): 83%
CCS(=O)(=O)c1cc2cc(C[C@](O)(CC(C)(C)c3ccc(F)cc3C(N)=O)C(F)(F)F)[nH]c2cn1  remaining binding (cell-free assay; competition with immobilised ligand; 1 µM): 100%
Cc1cnc(Nc2ccc(C(=O)N3CCC(N4CCCC4)CC3)cc2)nc1-c1cc2ccccc2s1  remaining binding (binding; competition with immobilised ligand; 1 µM): 100%
CN1CCN(c2cnc3c(C4CCN(C(=O)c5ccc(OC(F)(F)F)cc5N)CC4)ncnc3c2)CC1  remaining binding (cell-free assay; competition with immobilised ligand; 1 µM): 100%
F[C@@H]1CCN(c2nccc(-c3cnn4ncccc34)n2)C1  remaining binding (binding; 1 µM): 67%
